The values that follow come from ChEMBL document CHEMBL4145461, “Novel non-sulfonamide 5-HT6 receptor partial inverse agonist in a group of imidazo[4,5-b]pyridines with cognition enhancing properties” (Eur J Med Chem, 2018).

The source made the active and inactive calls. The rule behind the calls is not given here.

In test [1] the target is T1, 5-hydroxytryptamine receptor 6 (Homo sapiens, UniProt P50406). Put plainly: Displacement of [3H]-LSD from human 5HT6R expressed in HEK293 cell membranes after 1 hr by microbeta counting method. Summed up: (§1)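 HEK293 (5-HT1A, 5-HT6, 5-HT7b, D2L) or CHO-K1 (5-HT2A) membranes, all Tris–HCl with 4 mM MgCl2 plus receptor-specific EDTA/pargyline/ascorbate (D2L adds NaCl, KCl, CaCl2). Nonspecific binding: 10 μM 5-HT (5-HT1A, 5-HT7), chlorpromazine (5-HT2A), methiothepine (5-HT6), haloperidol (D2L). Triplicate, 7–8 concentrations (10⁻¹¹–10⁻⁴ M), filtration; Ki via Cheng–Prusoff, mean of three experiments. Incubation 1 h 37 °C; 5-HT1A 1 h and 5-HT2A 1.5 h, room temperature.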
T1 sequence (P50406 whole entry): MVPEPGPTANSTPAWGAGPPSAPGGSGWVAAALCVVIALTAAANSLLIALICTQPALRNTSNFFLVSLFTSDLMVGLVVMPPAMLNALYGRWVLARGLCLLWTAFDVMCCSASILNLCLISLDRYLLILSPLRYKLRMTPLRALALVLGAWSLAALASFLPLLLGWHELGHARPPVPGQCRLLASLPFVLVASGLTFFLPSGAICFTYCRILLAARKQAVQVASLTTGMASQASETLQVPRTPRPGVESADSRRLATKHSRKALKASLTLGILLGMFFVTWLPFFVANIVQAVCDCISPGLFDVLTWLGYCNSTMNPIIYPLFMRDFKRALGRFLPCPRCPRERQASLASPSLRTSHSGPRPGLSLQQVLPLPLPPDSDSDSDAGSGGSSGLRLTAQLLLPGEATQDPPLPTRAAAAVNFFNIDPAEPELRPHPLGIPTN

For test [2], the target named is 5-hydroxytryptamine receptor 7 (Homo sapiens, UniProt P34969). Put plainly: Displacement of [3H]-5-CT from human 5HT7BR expressed in HEK293 cell membranes after 1 hr by microbeta counting method. The method, boiled down: as §1
5-hydroxytryptamine receptor 7, sequence (P34969 whole entry): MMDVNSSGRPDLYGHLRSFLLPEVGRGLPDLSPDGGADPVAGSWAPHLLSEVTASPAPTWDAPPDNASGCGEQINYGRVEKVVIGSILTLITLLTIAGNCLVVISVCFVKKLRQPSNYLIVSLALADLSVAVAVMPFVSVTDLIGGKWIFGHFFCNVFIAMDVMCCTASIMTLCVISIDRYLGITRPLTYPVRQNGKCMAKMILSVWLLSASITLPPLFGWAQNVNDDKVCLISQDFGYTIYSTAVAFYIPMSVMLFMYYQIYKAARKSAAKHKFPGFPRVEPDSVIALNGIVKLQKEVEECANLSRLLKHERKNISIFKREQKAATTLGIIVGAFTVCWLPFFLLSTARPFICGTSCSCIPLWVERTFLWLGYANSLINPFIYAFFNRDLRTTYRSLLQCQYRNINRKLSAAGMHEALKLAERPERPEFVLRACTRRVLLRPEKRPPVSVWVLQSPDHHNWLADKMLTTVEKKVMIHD
The target in test [3] is D(2) dopamine receptor (Homo sapiens, UniProt P14416). Put plainly: Displacement of [3H]-Raclopride from human dopamine D2L receptor expressed in HEK293 cell membranes after 1 hr by microbeta counting method. Summed up: as §1
D(2) dopamine receptor, sequence (P14416 whole entry): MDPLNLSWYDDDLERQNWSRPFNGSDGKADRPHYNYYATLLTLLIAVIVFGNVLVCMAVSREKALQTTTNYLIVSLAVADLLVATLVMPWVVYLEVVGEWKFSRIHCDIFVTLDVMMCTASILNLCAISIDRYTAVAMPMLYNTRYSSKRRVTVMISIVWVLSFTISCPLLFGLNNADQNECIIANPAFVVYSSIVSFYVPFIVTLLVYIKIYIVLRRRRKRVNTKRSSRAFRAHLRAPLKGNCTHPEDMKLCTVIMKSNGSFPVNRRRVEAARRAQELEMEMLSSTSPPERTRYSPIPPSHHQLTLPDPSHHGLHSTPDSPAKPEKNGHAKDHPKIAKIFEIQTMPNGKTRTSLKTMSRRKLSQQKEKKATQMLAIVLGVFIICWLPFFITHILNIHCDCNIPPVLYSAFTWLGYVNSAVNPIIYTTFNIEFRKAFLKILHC
In test [4] the test system is Rattus norvegicus. Put plainly: Reversal of PCP-induced cognitive impairment in Sprague-Dawley rat assessed as reduction in time spent exploring novel object over familiar object at 0.3 to 1 mg/kg, po administered 120 mins before familiarization phase measured for 3 mins post familiarization phase by novel object recognition assay. In kind it is functional, organism-based. The method, boiled down: (§2)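 Male Sprague–Dawley rats, habituated to the arena 5 min 24 h before testing. PCP (5 mg/kg i.p., 45 min) or scopolamine (1.25 mg/kg i.p., 30 min) given before familiarization trial T1; test compound or donepezil given p.o. 120 min before T1. T1 and T2 each last 3 min, separated by an inter-trial interval. DI = (EB−EA)/(EA+EB) from T2 exploration time; 8–10 rats/group; ANOVA with Newman–Keuls.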

Test [5] concerns the target T1, 5-hydroxytryptamine receptor 6. As to the kind of experiment: Antagonist activity at 5HT6R (unknown origin) transfected in NG108-15 cells co-transfected with CAMYEL assessed as reduction in cAMP levels after 5 mins by Coelanterazine H-based BRET assay. In kind it is functional, cell-based.
The target in test [6] is T2, 5-hydroxytryptamine receptor 1A (Homo sapiens, UniProt P08908).
T2 sequence (P08908 whole entry): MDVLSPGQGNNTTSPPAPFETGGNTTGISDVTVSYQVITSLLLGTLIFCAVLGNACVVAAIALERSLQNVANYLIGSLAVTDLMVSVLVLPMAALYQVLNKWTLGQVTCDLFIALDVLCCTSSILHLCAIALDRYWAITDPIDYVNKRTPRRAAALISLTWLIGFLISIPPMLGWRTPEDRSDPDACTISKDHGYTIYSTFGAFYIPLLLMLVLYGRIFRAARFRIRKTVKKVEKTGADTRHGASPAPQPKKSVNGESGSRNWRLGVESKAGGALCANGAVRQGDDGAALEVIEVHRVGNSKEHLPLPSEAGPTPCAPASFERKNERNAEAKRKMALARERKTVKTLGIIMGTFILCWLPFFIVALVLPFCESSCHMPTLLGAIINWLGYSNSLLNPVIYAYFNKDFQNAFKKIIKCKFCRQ
Put plainly: Displacement of [3H]-8-OH-DPAT from human 5HT1AR expressed in HEK293 cell membranes after 1 hr by microbeta counting method. The method, boiled down:
(§3)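 HEK293 (5-HT1A, 5-HT6, 5-HT7b, D2L) or CHO-K1 (5-HT2A) membranes, all Tris–HCl with 4 mM MgCl2 plus receptor-specific EDTA/pargyline/ascorbate (D2L adds NaCl, KCl, CaCl2). Nonspecific binding: 10 μM 5-HT (5-HT1A, 5-HT7), chlorpromazine (5-HT2A), methiothepine (5-HT6), haloperidol (D2L). Triplicate, 7–8 concentrations (10⁻¹¹–10⁻⁴ M), filtration; Ki via Cheng–Prusoff, mean of three experiments.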

Test [7] addresses 5-hydroxytryptamine receptor 2A (Homo sapiens, UniProt P28223). Put plainly: Displacement of [3H]-Ketanserin from human 5HT2AR expressed in CHO-K1 cell membranes after 1.5 hrs by microbeta counting method. Summed up: as §3
In test [8] the target is T1, 5-hydroxytryptamine receptor 6. As to the kind of experiment: Binding affinity to 5HT6R (unknown origin).
Test [9] concerns Rattus norvegicus. Put plainly: Reversal of SCOP-induced cognitive impairment in Sprague-Dawley rat assessed as reduction in time spent exploring novel object over familiar object at 0.3 mg/kg, po administered 120 mins before familiarization phase measured for 3 mins post familiarization phase by novel object recognition assay. In kind it is functional, organism-based.
Test [10] has as its system Rattus norvegicus. As to the kind of experiment: Reversal of SCOP-induced cognitive impairment in Sprague-Dawley rat assessed as reduction in time spent exploring novel object over familiar object at 1 mg/kg, po administered 120 mins before familiarization phase measured for 3 mins post familiarization phase by novel object recognition assay. It counts as functional, organism-based. Summed up: as §2

5-hydroxytryptamine receptor 2A, sequence (P28223 whole entry): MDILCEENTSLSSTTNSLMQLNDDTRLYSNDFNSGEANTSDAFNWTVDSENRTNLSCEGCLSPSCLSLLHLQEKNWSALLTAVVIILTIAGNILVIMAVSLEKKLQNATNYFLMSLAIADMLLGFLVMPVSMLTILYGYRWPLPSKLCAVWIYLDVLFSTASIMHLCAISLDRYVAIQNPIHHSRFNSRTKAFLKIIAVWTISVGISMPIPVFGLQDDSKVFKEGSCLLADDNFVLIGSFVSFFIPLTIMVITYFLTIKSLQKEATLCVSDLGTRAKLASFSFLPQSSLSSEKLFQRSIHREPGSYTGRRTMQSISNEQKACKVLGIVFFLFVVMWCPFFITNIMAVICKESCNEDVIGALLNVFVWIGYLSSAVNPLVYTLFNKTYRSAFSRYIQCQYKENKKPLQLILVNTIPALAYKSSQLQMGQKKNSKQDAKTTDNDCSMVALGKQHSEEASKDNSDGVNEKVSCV

As to `CCc1nc2c(N3CCNCC3)ccnc2n1Cc1ccc(F)c(F)c1`, affinity in [1] was put at a Ki of 139 nM.

On to `O=S(=O)(c1ccccc1)c1cnc2c(N3CCNCC3)cccc2c1` [INTEPIRDINE], for which the Ki in [2] was found to be 14200 nM; in [3], 997 nM. The result in test [4] was Active. In the case of `CCc1nc2c(N3CCNCC3)ccnc2n1CCc1cccc(Cl)c1`, the Ki in test [1] came to 42 nM. In turn, `CC(C)c1nc2c(N3CCNCC3)ccnc2n1CCc1cccc(Cl)c1` returned an inhibitory constant (Ki) in test [1] of 80 nM. The same measure, in the same setting: the same measure for `Clc1cccc(Cn2cnc3c(N4CCNCC4)nccc32)c1`: 320 nM; for `CCC(CC)c1nc2c(N3CCNCC3)ccnc2n1Cc1cccc(Cl)c1`: 30 nM. For `CCc1nc2c(N3CCNCC3)ccnc2n1Cc1cccc(Cl)c1`, the Ki in [1] was determined as 7 nM; in [6], 1350 nM; in test [7], 449 nM; in test [2], 8750 nM; in test [3], 6100 nM. Moreover, the IC50 in test [5] amounted to 51.9 nM. In test [1], `Cc1nc2c(N3CCNCC3)ccnc2n1Cc1ccccc1` gave a Ki of 101 nM. Still for that read-out and setting: the same measure for `COc1cccc(Cn2c(C(C)C)nc3c(N4CCNCC4)ccnc32)c1`: 92 nM; for `CCc1nc2c(N3CCNCC3)ccnc2n1Cc1cc(F)ccc1F`: 57 nM; for `CCc1nc2c(N3CCNCC3)ccnc2n1Cc1ccccc1`: 36 nM. Consider `CC(C)c1nc2c(N3CCNCC3)nccc2n1Cc1cccc(Cl)c1`, for which the Ki in test [1] stood at 126 nM. The same measure, in the same setting: as for `CC(C)c1nc2c(N3CCNCC3)ccnc2n1Cc1ccc(Cl)cc1`, the figure is 107 nM. In [1], `Cc1nc2c(N3CCNCC3)ccnc2n1Cc1cccc(Cl)c1` came in with a Ki of 21 nM. Same read-out and setting: as for `Clc1cccc(Cn2c(-c3cccs3)nc3c(N4CCNCC4)ccnc32)c1`, the figure is 165 nM. Still for that read-out and setting: as for `COc1ccccc1Cn1c(C)nc2c(N3CCNCC3)ccnc21`, the figure is 337 nM. Regarding `NC(=O)NC[C@@H]1CCCc2cc(S(=O)(=O)c3cccc(F)c3)ccc21`, the Ki in [8] was found to be 0.2 nM. Compound `Fc1cccc(CCn2cnc3c(N4CCNCC4)ccnc32)c1` returned a Ki in test [1] of 1300 nM. On the same count and under the same terms, as for `Cc1nc2c(N3CCNCC3)nccc2n1Cc1cccc(Cl)c1`, the figure is 254 nM; as for `CCc1nc2c(N3CCNCC3)ccnc2n1Cc1ccccc1Cl`, 177 nM. In test [8], `O=S(=O)(c1ccccc1)n1ncc2c(N3CCNCC3)nccc21` yielded an inhibition constant Ki of 5 nM. Turning to `Cc1nc2c(N3CCNCC3)ccnc2n1Cc1ccccc1Cl`, in test [1], the affinity, expressed as Ki, was 829 nM. `Cc1nc2c(N3CCNCC3)ccnc2n1CCc1cccc(Cl)c1` returned a Ki in test [1] of 312 nM.

The compound `Cc1cccc(Cn2c(CC(C)(C)C)nc3c(N4CCNCC4)ccnc32)c1` gave a Ki in test [1] of 142 nM.

As to `Cc1cccc(Cn2c(C)nc3c(N4CCNCC4)ccnc32)c1`, the inhibitory constant (Ki) in [1] turned out to be 26 nM. Regarding `Clc1cccc(Cn2cnc3c(N4CCNCC4)ccnc32)c1`, in test [1], the Ki was determined as 33 nM. For the compound `CCC(CC)c1nc2c(N3CCNCC3)ccnc2n1Cc1ccccc1Cl`, the Ki in test [1] is 108 nM. On the same count and under the same terms, the same measure for `Cc1nc2c(N3CCNCC3)ccnc2n1Cc1ccc(F)cc1`: 317 nM; for `CC(C)c1nc2c(N3CCNCC3)ccnc2n1Cc1ccc(F)cc1`: 80 nM. On to `COc1cc2c(cc1OC)C(=O)C(CC1CCN(Cc3ccccc3)CC1)C2` (stereo not drawn), for which the outcome in [9] was inactive. For the same compound, the outcome in [10] was Active.

`c1ccc(Cn2cnc3c(N4CCNCC4)ccnc32)cc1` yielded a Ki in test [1] of 110 nM. The same measure, in the same setting: the same measure for `CCC(CC)c1nc2c(N3CCNCC3)ccnc2n1Cc1cccc(C)c1`: 42 nM; for `CCc1nc2c(N3CCNCC3)ccnc2n1CCc1cccc(F)c1`: 56 nM.

`CC(C)c1nc2c(N3CCNCC3)ccnc2n1Cc1cccc(F)c1`: the Ki in test [1] was found to be 13 nM; in test [6] it was 5930 nM; in test [7], 475 nM; in test [2] it was 11900 nM; in test [3] it was 3440 nM. For the same compound, in test [5], the IC50 is 69.5 nM.

In turn, `Cc1nc2c(N3CCNCC3)ccnc2n1Cc1cccc(C(F)(F)F)c1` returned an inhibitory constant (Ki) in test [1] of 62 nM. Still for that read-out and setting: as for `CC(C)c1nc2c(N3CCNCC3)ccnc2n1Cc1ccccc1F`, the figure is 61 nM; as for `COc1cccc(Cn2c(CC(C)(C)C)nc3c(N4CCNCC4)ccnc32)c1`, 165 nM; as for `Clc1cccc(CCn2cnc3c(N4CCNCC4)ccnc32)c1`, 1250 nM.

As to `CC(C)c1nc2c(N3CCNCC3)ccnc2n1Cc1cccc(Cl)c1`, the inhibitory constant (Ki) came out at 2280 nM in [6], 694 nM in test [7], 7140 nM in test [2] and 2940 nM in [3]. For `c1ccc(Cn2cnc3c(N4CCNCC4)nccc32)cc1`, in [1], the inhibition constant (Ki) turned out to be 450 nM. The compound `Fc1ccc(-c2nc3c(N4CCNCC4)ccnc3n2Cc2cccc(F)c2)cc1` yielded a Ki in [1] of 162 nM.

In the case of `Cc1nc2c(N3CCNCC3)nccc2n1Cc1ccccc1`, the Ki in [1] came out at 374 nM.
